Activity calls are given as the source filed them. The calls are words filed in the database; no cut-off is given here.

The species named for assay [1] is Rattus norvegicus. In words: Locomotor activity after reserpine pretreatment in rat. The class given is functional. The procedure, abridged: (§1)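 Rats received reserpine 10 mg/kg ip 6 h and DL-α-methyl-p-tyrosine methyl ester 250 mg/kg ip 1 h before, then test drug sc immediately before the session. Photocell counts accumulated over 30 min, mean ± SEM, n = 4-9; t test vs saline controls. Haloperidol 0.3 mg/kg ip 30 min before test drug used for blockade.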

Assay [2] is filed under the species Rattus norvegicus. In words: Locomotor activity after no pretreatment in rat at high-dose region expressed as percent of saline control. The class given is functional.
The species entered for assay [3] is Rattus norvegicus. Put plainly: Locomotor activity after no pretreatment in rat at low-dose region expressed as percent of saline control. The class given is functional.
In assay [4] the test system is Rattus norvegicus. Put plainly: Effective dose against DOPA accumulation in rat brain limbic region after no pretreatment by subcutaneous administration. In kind it is functional. The note with it: sc. Put shortly: (§2)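 Untreated male Sprague-Dawley rats (200-300 g) received test drug sc 65 min and NSD 1015 100 mg/kg ip 30 min before death; saline controls. Limbic or striatal DOPA measured by HPLC-electrochemical detection. ED50 is the dose giving half-maximal increase or decrease of DOPA formation, from 4-5 dose levels (n = 3-10); controls = 100%.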

The test system of assay [5] is Rattus norvegicus. Put plainly: Effective dose against DOPA accumulation in rat brain limbic region after reserpine pretreatment by subcutaneous administration. The note with it: sc. The class given is functional. The procedure, abridged: (§3)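 Male Sprague-Dawley rats (200-300 g), reserpine 5 mg/kg ip 18 h, test drug sc 60 min, and NSD 1015 100 mg/kg ip 30 min before death; saline controls. Limbic and striatal DOPA measured by HPLC-electrochemical detection. ED50 is the dose giving half-maximal decrease of DOPA formation, estimated from 4-7 dose levels (n = 3); controls = 100%.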

In assay [6] the test system is Rattus norvegicus. In words: Effective dose against DOPA accumulation in rat brain striatal region after no pretreatment by subcutaneous administration. In kind it is functional. The note with it: sc. Put shortly:
as §2

In assay [7] the test system is Rattus norvegicus. Put plainly: Effective dose against DOPA accumulation in rat brain striatal region after reserpine pretreatment by subcutaneous administration. The class given is functional. The note with it: sc. The procedure, abridged:
as §3

Assay [8] relates to Rattus norvegicus. Put plainly: Effective dose against DOPA accumulation in rat brain limbic region after reserpine pretreatment by subcutaneous administration; No significant effect of 16 mg/kg subcutaneous administration. The class given is functional, organism-based. Set-up: dose 16 mg/kg.
Assay [9] concerns Rattus norvegicus. Put plainly: Effective dose against DOPA accumulation in rat brain striatal region after reserpine pretreatment by subcutaneous administration; No significant effect of 16 mg/kg subcutaneous administration. In kind it is functional, organism-based. Also noted: dose 16 mg/kg.
The species named for assay [10] is Rattus norvegicus. In words: Locomotor activity after reserpine pretreatment in rat; Not Tested. In kind it is functional, organism-based.
Assay [11] has as its system Rattus norvegicus. In words: Effective dose against DOPA accumulation in rat brain limbic region after reserpine pretreatment by subcutaneous administration; No significant effect at 0.5 mg/kg intraperitoneal administration. In kind it is functional, organism-based. Also noted: dose 0.5 mg/kg.
For assay [12], the system named is Rattus norvegicus. Put plainly: Effective dose against DOPA accumulation in rat brain striatal region after reserpine pretreatment by subcutaneous administration; No significant effect at 0.5 mg/kg intraperitoneal administration. The class given is functional, organism-based. Also noted: dose 0.5 mg/kg.
For assay [13], the species on record is Rattus norvegicus. Put plainly: Locomotor activity after reserpine pretreatment in rat(p<0.001). The class given is functional. The procedure, abridged:
as §1

The species entered for assay [14] is Rattus norvegicus. In words: Locomotor activity after no pretreatment in rat at high-dose region expressed as percent of saline control; Inactive. The class given is functional, organism-based.
The species named for assay [15] is Rattus norvegicus. In words: Locomotor activity after no pretreatment in rat at low-dose region expressed as percent of saline control; Inactive. The class given is functional, organism-based.
Assay [16] has as its system Rattus norvegicus. Put plainly: Effective dose against DOPA accumulation in rat brain striatal region after no pretreatment by subcutaneous administration; No significant effect of 16 mg/kg subcutaneous administration. In kind it is functional, organism-based. Set-up: dose 16 mg/kg.
In assay [17] the test system is Rattus norvegicus. Put plainly: Effective dose against DOPA accumulation in rat brain limbic region after no pretreatment by subcutaneous administration; No significant effect of 16 mg/kg subcutaneous administration. Also noted: dose 16 mg/kg. The class given is functional, organism-based.

What is called ED50 is the dose at which the effect has come halfway, by size or by number of responders. In the case of `CCCN(CCC)[C@H]1CCc2c(O)cccc2[C@H]1C.Cl`, the “Accumulated counts/30 min” value in the assay filed under Rattus norvegicus [1] is 79. Moreover, the Control in the assay listed under Rattus norvegicus [2] stood at 171%; in the assay filed under Rattus norvegicus [3] it was 65%. In addition, the ED50 in the assay with Rattus norvegicus [4] amounted to 0.25 mg/kg; with Rattus norvegicus [5], 0.09 mg/kg; in the assay on Rattus norvegicus [6], 0.25 mg/kg; in the assay with Rattus norvegicus [7], 0.1 mg/kg.
On to `CCCN(CCC)[C@@H]1CCc2c(O)cccc2[C@@H]1C.Cl`, for which the “Accumulated counts/30” value in the assay listed under Rattus norvegicus [1] is reported as 6. Further, the Control came to 69% in the assay listed under Rattus norvegicus [2] and 128% in the assay filed under Rattus norvegicus [3]. For the same compound, the ED50 with Rattus norvegicus [4] amounted to 3 mg/kg; in the assay on Rattus norvegicus [6] it was 2.8 mg/kg. For the same compound, the ED50 result with Rattus norvegicus [8] and in the assay with Rattus norvegicus [9] was “inactive” throughout.
`CCCN(CCC)[C@@H]1CCc2c(OC)cccc2[C@@H]1C.Cl`: the “Accumulated counts/30 min” value in the assay listed under Rattus norvegicus [1] is listed as 4. In addition, the results for the Control in the assay filed under Rattus norvegicus [2] and in the assay filed under Rattus norvegicus [3] were 49% and 144%, respectively. In addition, the median effective dose (ED50) with Rattus norvegicus [4] was determined as 4 mg/kg; in the assay with Rattus norvegicus [6], 3 mg/kg. The ED50 entry with Rattus norvegicus [8] and in the assay with Rattus norvegicus [9] was “inactive” throughout.
With `O=C(CCCN1CCC(O)(c2ccc(Cl)cc2)CC1)c1ccc(F)cc1` [HALOPERIDOL], the “Accumulated counts/30 min” value in the assay listed under Rattus norvegicus [10] was “inactive”. The Control in the assay listed under Rattus norvegicus [2] came out at 3%; in the assay filed under Rattus norvegicus [3] it was 75%. Moreover, the ED50 in the assay on Rattus norvegicus [4] and in the assay with Rattus norvegicus [6] was 0.07 mg/kg each time. In addition, the ED50 entry in the assay with Rattus norvegicus [11] and in the assay with Rattus norvegicus [12] was “inactive” in each case.
As for `CN1CCc2cccc3c2[C@H]1Cc1ccc(O)c(O)c1-3` [APOMORPHINE], in the assay listed under Rattus norvegicus [13], the “Accumulated counts/30” value was 361. In addition, the Control came out at 277% in the assay listed under Rattus norvegicus [2] and 52% in the assay listed under Rattus norvegicus [3]. Besides, the ED50 in the assay with Rattus norvegicus [5] worked out at 0.06 mg/kg; in the assay with Rattus norvegicus [7], 0.07 mg/kg.
Consider `CCCN(CCC)[C@H]1CCc2c(OC)cccc2[C@H]1C.Cl`, for which, in the assay listed under Rattus norvegicus [1], the “Accumulated counts/30 min” value is on record as 8. The Control result in the assay filed under Rattus norvegicus [14] and in the assay listed under Rattus norvegicus [15] was “inactive” in each case. Moreover, the 50% effective dose (ED50) with Rattus norvegicus [5] is 1.7 mg/kg; in the assay on Rattus norvegicus [7] it was 1.8 mg/kg. In addition, the ED50 result in the assay on Rattus norvegicus [16] and in the assay on Rattus norvegicus [17] was “inactive” throughout.

These data come from ChEMBL document CHEMBL1122913, “Novel dopamine receptor agonists and antagonists with preferential action on autoreceptors” (1985).
